Source: article PMC3906126 (Biochemistry, 2013)
No end group written: not given here.

Key:
[1] = target: T1, WW1 domain of WWOX (Homo sapiens, UniProt Q9NZC7); assay: ITC binding of ErbB4 PPXY peptides to WW1 domain of WWOX
T1 sequence (Q9NZC7 16-50 limits assumed): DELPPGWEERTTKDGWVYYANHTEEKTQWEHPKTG
Summary of the method: (§1)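 His-tagged human WWOX constructs: WW1 (residues 16–50), WW1–WW2 tandem (16–91), and WW2 (57–91) carrying Y85W. Expressed in E. coli BL21*(DE3) and purified by Ni-NTA then SEC. 12-mer ErbB4 peptides (4 mM in syringe) injected 25× into 40–60 μM protein at 25 °C. Buffer: 50mM sodium phosphate, 100mM NaCl, 1mM EDTA, 5mM β-mercaptoethanol, pH 7.0. Buffer-titration heats subtracted. One-site fit with stoichiometry fixed at 1 gives Kd and ΔH. At least 3 repeats, SD.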

[2] = target: WW2W domain of WWOX (Homo sapiens, UniProt Q9NZC7, Y85W); assay: ITC binding of ErbB4 PPXY peptides to WW2W; settings: for ΔH: Table 3, pH 7.0, 25°C, mean ± SD, at least three measurements
Chain of WW2W domain of WWOX (Q9NZC7 57-91 Y85W limits assumed): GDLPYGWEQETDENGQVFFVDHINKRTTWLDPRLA
Summary of the method: as §1

[3] = target: T2, WW1–WW2 tandem module of WWOX (Homo sapiens, UniProt Q9NZC7); assay: ITC binding of ErbB4 PPXY peptides to WW1–WW2 tandem module of WWOX; settings: Table 4, pH 7.0, 25°C, mean ± SD, at least three measurements
T2 sequence (Q9NZC7 16-91): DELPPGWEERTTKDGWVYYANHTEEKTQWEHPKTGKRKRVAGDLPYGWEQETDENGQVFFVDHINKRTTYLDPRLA
Summary of the method: as §1

[4] = test system: WW2 domain of WWOX; assay: ITC binding of WW1 domain of WWOX to WW2 domain and vice versa; design: species or system human

| Substance | affinity of binding to WW1 domain (in words) [1] | ΔH [2] | ΔH [3] | enthalpy released relative to the PY3_WT peptide ([1]; ΔH of mutant versus PY3_WT) | affinity for WW2W domain relative to binding of WW1 domain ([2]; Tables 1 and 3 compared) | binding between the two WW domains [4] |
| --- | --- | --- | --- | --- | --- | --- |
| H-FNIPPPIYTSRA-OH [ErbB4_PY1] | in the order of hundreds of micromolar | -4.74 ± 0.52 kcal/mol | -7.25 ± 0.88 kcal/mol | – | – | – |
| H-GHSPPPAYTPMS-OH [ErbB4_PY2] | in the order of hundreds of micromolar | -8.08 ± 1.09 kcal/mol | -4.88 ± 0.28 kcal/mol | – | – | – |

More lines, now with the values ahead:

| affinity of binding to WW1 domain (in words) [1] | ΔH [2] | ΔH [3] | enthalpy released relative to the PY3_WT peptide ([1]; ΔH of mutant versus PY3_WT) | affinity for WW2W domain relative to binding of WW1 domain ([2]; Tables 1 and 3 compared) | binding between the two WW domains [4] | Substance |
| --- | --- | --- | --- | --- | --- | --- |
| – | – | – | more than −5 kcal/mol | – | – | H-TVLPPPPYRARN-OH [PY3_A+5] |
| – | -4.15 ± 0.28 kcal/mol | -5.00 ± 0.30 kcal/mol | – | more than two-fold stronger | – | H-TVLPPPPYRHRN-OH [ErbB4_PY3] |
| – | – | – | – | – | no observable binding | WW1: WW1 domain (residues 16–50) of human WWOX, recombinant with N-terminal His-tag ({His‑tag}-DELPPGWEERTTKDGWVYYANHTEEKTQWEHPKTG) |
